Assay [1] concerns the target T1, cGMP-specific 3',5'-cyclic phosphodiesterase (Bos taurus, UniProt Q28156). Nature of the assay: Inhibitory activity against phosphodiesterase was determined in vitro using bovine aorta, at 1 uM cGMP for cGMP-PDE;Compound is insignificant.
In assay [2] the target is T2, Phosphodiesterase 1 (Bos taurus, UniProt Q01061+P14100). Nature of the assay: Inhibitory activity against […] phosphodiesterase was determined in vitro using bovine aorta, at 1 uM cGMP in the presence of calcium (10 uM) and calmodulin (15 nM); Compound is insignificant. It counts as protein assay.
The target of assay [3] is T2, Phosphodiesterase 1. Put plainly: Inhibitory activity against phosphodiesterase was determined in vitro using bovine aorta, at 1 uM cGMP in the presence of calcium (10 uM) and calmodulin (15 nM). In kind it is protein assay. The procedure, abridged:
(§1)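 Calmodulin-dependent PDE peak taken from DEAE-trisacryl gradient fractions of a 105000g vascular smooth muscle supernatant. Assayed with 1 μM cGMP substrate, CaCl2 and excess bovine brain calmodulin, keeping hydrolysis ≤15%. Drugs in DMSO or DMF, final solvent ≤1%. IC50 from linear regression of % activity vs log concentration, using at least six points. Mean ± SEM of three separate enzyme preparations.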

The target of assay [4] is cAMP phosphodiesterase (Bos taurus). Put plainly: Inhibitory activity against phosphodiesterase was determined in vitro using bovine aorta, at 1 uM cAMP for cAMP-PDE.
Assay [5] has as its target T2, Phosphodiesterase 1. Nature of the assay: Inhibition of phosphodiesterase from bovine aorta with 1 uM cGMP calcium (10 uM) and calmodulin (15 nM) (insignificant). In kind it is protein assay. The procedure, abridged: as §1
Assay [6] addresses T1, cGMP-specific 3',5'-cyclic phosphodiesterase. Put plainly: Inhibition of cGMP-PDE phosphodiesterase from bovine aorta using 1 uM cGMP (insignificant).
The target is the same in assay [7]. Put plainly: Inhibitory activity against phosphodiesterase was determined in vitro using bovine aorta, at 1 uM cGMP for cGMP-PDE.
Assay [8] has as its target cAMP phosphodiesterase (Bos taurus). Put plainly: Inhibitory activity against phosphodiesterase was determined in vitro using bovine aorta, at 1 uM cAMP for cAMP-PDE. The source holds these as a separate data set.
Assay [9] addresses T1, cGMP-specific 3',5'-cyclic phosphodiesterase. Put plainly: Inhibition of cGMP-PDE phosphodiesterase from bovine aorta using 1 uM cGMP. The procedure, abridged: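 Enzyme from the 105000g supernatant, separated on DEAE-trisacryl with a 0–0.4 NaCl gradient; the cGMP-PDE peak was dialysed and stored at −80 °C. Assayed without calcium, with EGTA, at 1 μM cGMP, keeping hydrolysis ≤15%. Drugs were in DMSO or DMF, ≤1% final.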

Assay [10] is described as follows: Inhibition of phosphodiesterase from bovine aorta with 1 uM cGMP calcium (10 uM) and calmodulin (15 nM). The arrangement: species or system Bos taurus. The procedure, abridged:
as §1

Assay [11] deals with cAMP phosphodiesterase (Bos taurus). Nature of the assay: Inhibition of cAMP-PDE phosphodiesterase from bovine aorta using 1 uM cAMP (insignificant).

The term IC50 denotes the concentration that gives 50% inhibition.

Bounds are passed on as bounds.

Take `COc1ccc(C2CNC(=O)C2C(=O)O)cc1OC` (centres undefined): the IC50 in assay [1] was above 1000 µM; at Phosphodiesterase 1 [2] it was above 0.001 M.
In the case of `COc1ccc(C2CNC(=O)C2)cc1OC1CCCC1` (centres undefined) [ROLIPRAM], the IC50 on Phosphodiesterase 1 [3] was determined as 2700 µM.
On to `COc1cc2c(cc1OC)[C@@H]1CNC(=O)[C@H]1CC2`, for which the IC50 in assay [4] is 138 µM; on Phosphodiesterase 1 [5] it was above 0.001 M; in assay [6] it was above 1000 µM.
For the molecule `CCCCNC(=O)CCCOc1cc(C2CNC(=O)C2)ccc1OC` (centres undefined), the IC50 was above 1000 µM in [7], 16 µM in assay [8] and above 0.001 M on Phosphodiesterase 1 [3].
As for `CCCCOc1cc(C2CN=C(S)C2)ccc1OC` (centres undefined), the figures for the IC50 (in [9]; on Phosphodiesterase 1 [2]; in [4]) were 195 µM, above 0.001 M and 500 µM, respectively.
In the case of `COc1ccc(C2CNC(=O)C2C)cc1OC` (centres undefined), the half-inhibitory concentration (IC50) in assay [7] is above 1000 µM; in assay [8], 22 µM; at Phosphodiesterase 1 [3], above 0.001 M.
With `CCOC(=O)C1C(=O)NCC1c1ccc(OC)c(OC)c1` (centres undefined), the IC50 in assay [1] is above 1000 µM; at Phosphodiesterase 1 [2] it was above 0.001 M; in [4], 21 µM.
In the case of `COc1cc2c(cc1OC)[C@H]1CC(=O)NC1C2` (some centres undefined), the IC50 in assay [1] is above 1000 µM; on Phosphodiesterase 1 [2], above 0.001 M; in assay [4], 800 µM.
For `COc1cc2c(cc1OC)[C@@H]1CNC(=O)[C@@H]1CC2`, the IC50 in assay [1] is above 1000 µM; on Phosphodiesterase 1 [2], above 0.001 M; in assay [4], 220 µM.
For the molecule `CCCCOc1cc(CC2CNC(=O)N2)ccc1OC` (centres undefined) [RO-201724], the IC50 in [7] turned out to be 380 µM; on Phosphodiesterase 1 [3], 940 µM.
As to `CCCCOc1cc(C2CNC(=O)C2)ccc1OC` (centres undefined), the results for the IC50 (in [7]; in assay [8]; at Phosphodiesterase 1 [3]) were above 1000 µM, 13 µM and above 0.001 M, respectively.
As for `CCOC(=O)CCCOc1cc(C2CNC(=O)C2)ccc1OC` (centres undefined), the 50% inhibitory concentration (IC50) in [7] is above 1000 µM; in assay [8], 30 µM; at Phosphodiesterase 1 [3], above 0.001 M.
With `COc1ccc(C2CC(=O)N(C)C2)cc1OC` (centres undefined), the concentration for half-maximal inhibition (IC50) in assay [1] was above 1000 µM; on Phosphodiesterase 1 [2] it was above 0.001 M.
In the case of `C=C(C)COc1cc(C2CNC(=O)C2)ccc1OC` (centres undefined), the figures for the IC50 (in [7]; in [8]; on Phosphodiesterase 1 [3]) were above 1000 µM, 24 µM and above 0.001 M, respectively.
`COc1ccc(C2CNC(=O)C2)cc1OCCCC(=O)O` (centres undefined): the half-maximal inhibitory concentration (IC50) is above 1000 µM in assay [7], 400 µM in assay [8] and above 0.001 M on Phosphodiesterase 1 [3].
Consider `C#CCOc1cc(C2CNC(=O)C2)ccc1OC` (centres undefined), for which the IC50 in assay [7] is above 1000 µM; on Phosphodiesterase 1 [3] it was above 0.001 M.
As to `O=C1CC(c2ccccc2)CN1` (centres undefined), the IC50 is above 1000 µM in assay [9] and above 0.001 M on Phosphodiesterase 1 [3].
Consider `COc1ccc(C2CNC(=O)C2)cc1O` (centres undefined), for which the IC50 in assay [7] is above 1000 µM; in [8] it was above 0.001 M; at Phosphodiesterase 1 [3] it was above 0.001 M.
Take `COc1ccc(C2CC(=O)N(C(C)=O)C2)cc1OC` (centres undefined): the IC50 is above 1000 µM in assay [9], above 0.001 M at Phosphodiesterase 1 [2] and 25 µM in assay [4].
Regarding `CCCCOc1cccc(C2CNC(=O)C2)c1` (centres undefined), the IC50 in [9] was above 1000 µM; in assay [8] it was above 0.001 M; on Phosphodiesterase 1 [3], above 0.001 M.
`CCCCOc1ccc(C2CNC(=O)C2)cc1OC` (centres undefined): the 50% inhibitory concentration (IC50) in assay [7] is above 1000 µM; in assay [8], above 0.001 M; at Phosphodiesterase 1 [3] it was above 0.001 M.
In the case of `COc1ccc(C2CNC(=O)C2)cc1OCc1ccccc1` (centres undefined), the figures for the IC50 (in assay [7]; in assay [8]; at Phosphodiesterase 1 [3]) were 174 µM, 96 µM and above 0.001 M, respectively.
On to `COc1cc2c(cc1OC)-c1c/c(=N\c3c(C)cc(C)cc3C)n(C)c(=O)n1CC2` [TREQUINSIN], for which the figures for the IC50 in assay [9] and in [10] were 5 µM and 13 µM, respectively.
As for `COc1ccc(C2CCNC2)cc1OC.O=C(O)C(=O)O` (centres undefined), the IC50 in assay [1] is above 1000 µM; on Phosphodiesterase 1 [2] it was above 0.001 M; in assay [11], above 0.001 M.
For `COc1ccc(C2CC(=O)N(Cc3ccccc3)C2)cc1OC` (centres undefined), the IC50 was above 1000 µM in assay [1] and above 0.001 M at Phosphodiesterase 1 [2].
Regarding `COc1ccc(C2CC(=O)N(C(=O)c3ccccc3)C2)cc1OC` (centres undefined), the IC50 was 58 µM in assay [4], above 0.001 M on Phosphodiesterase 1 [5] and above 1000 µM in assay [6].
`COc1ccc(C2CNC(=O)C2)cc1OCCCC(=O)N(C)C1CCCCC1` (centres undefined): the half-maximal inhibitory concentration (IC50) is above 1000 µM in assay [7], 34 µM in [8] and above 0.001 M at Phosphodiesterase 1 [3].
As for `COc1ccc(C2CNC(=O)C2)cc1OC` (centres undefined), the IC50 is above 1000 µM in assay [7] and above 0.001 M at Phosphodiesterase 1 [3].
Regarding `COc1ccc(C2CNC(=O)C2)cc1OCC(C)C` (centres undefined), the figures for the IC50 (in assay [7]; in assay [8]; on Phosphodiesterase 1 [3]) were above 1000 µM, 18 µM and above 0.001 M, respectively.
In the case of `CCC(C)COc1cc(C2CNC(=O)C2)ccc1OC` (centres undefined), the IC50 was 200 µM in [7] and above 0.001 M at Phosphodiesterase 1 [3].
Consider `CCCCOc1ccc(C2CNC(=O)C2)cc1` (centres undefined), for which the concentration for half-maximal inhibition (IC50) in assay [1] was above 1000 µM; on Phosphodiesterase 1 [2], above 0.001 M; in assay [11], above 0.001 M.
`COc1ccc(C2CC(=O)N(c3ccccc3)C2)cc1OC` (centres undefined): the 50% inhibitory concentration (IC50) in [10] is 230 µM; in [6], above 1000 µM.

The values above are taken from ChEMBL document CHEMBL1124643 (J Med Chem, 1989).
